Shown are actives, neighbours in structure and some others; about 3.5% of the full set was active somewhere.
RGS4 inh = RGS4 inhibitors, primary screen, cell-based, HEK293 M3R inducible RGS4, calcium flux | Fluo-4 calcium flux; active compounds read high; triggered by carbachol at its EC20 | B-score at 10 µM | 310,000 compounds, 0.45% hits | AID 463165, 2010;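 active means B-score, a plate-corrected calcium signal, over three deviations above library mean, with baseline fluorescence within five deviations of library mean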;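 further: RGS4 expression induced by doxycycline in cells with stable M3 receptor; B-score is computed from the integrated fluorescence ratio over baseline after carbachol; higher B-score means a larger calcium signal and so more RGS4 inhibition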
MrgX1 antagonist = antagonists of human MrgX1 receptor, primary screen, HEK293 cells, Fluo-4 calcium flux | Mas-related G-protein coupled receptor member X1 (Homo sapiens), Q96LB2 | BAM8-22 antagonism; active compounds read low | B-score at 10 µM | 310,000 compounds, 1.3% hits;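 active means calcium-response B-score plate-corrected more than 3 library SD below zero, starting fluorescence within 5 deviations, no agonist response on first addition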;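 further: peak minus trough fluorescence over baseline after final BAM8-22 challenge near maximal dose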
Target sequence (Q96LB2 whole entry, looked up): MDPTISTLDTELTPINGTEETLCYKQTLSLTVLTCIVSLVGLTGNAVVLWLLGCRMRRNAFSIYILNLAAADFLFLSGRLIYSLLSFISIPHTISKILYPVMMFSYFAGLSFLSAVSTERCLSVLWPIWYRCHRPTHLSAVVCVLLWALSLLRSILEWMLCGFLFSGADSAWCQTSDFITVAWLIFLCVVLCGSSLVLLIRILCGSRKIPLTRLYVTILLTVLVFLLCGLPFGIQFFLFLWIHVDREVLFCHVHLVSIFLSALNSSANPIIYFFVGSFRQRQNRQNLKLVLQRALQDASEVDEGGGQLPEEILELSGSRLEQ
MrgX1 ag = agonists of human MrgX1 receptor, primary screen, HEK293 cells, Fluo-4 calcium flux | Mas-related G-protein coupled receptor member X1 (Homo sapiens), Q96LB2 | Fluo-4 calcium fluorescence, agonist mode; active compounds read high | B-score at 10 µM | 310,000 compounds, 0.44% hits | AID 588627, 2011;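 active means calcium response B-score plate-corrected fluorescence ratio at least 3 library SD, with starting fluorescence B-score inside 5 SD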
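System – MrgX1-expressing HEK293 cells · Incubation – cells plated overnight, dye loaded 0.5 h 37 °C, 0.5 h room temperature · Technique – kinetic Fluo-4 NW fluorescence of intracellular calcium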
RGS4 pot = RGS4 potentiators or activators, primary screen, cell-based, HEK293 M3R inducible RGS4, calcium flux; carbachol calcium flux Fluo4; active compounds read low; B-score at 10 µM; 310,000 compounds, 0.92% hits; AID 463111, 2010;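 active means B-score of the integrated calcium signal more than 4 SD below the library mean, with starting fluorescence not abnormally high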;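 further: negative B-score means reduced calcium response which marks RGS4 activation or potentiation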
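Also added: carbachol at ECmax as muscarinic agonist stimulus; Assay system: HEK293 cells with stable M3R and inducible RGS4; Timing: overnight RGS4 induction, 30 min dye load 37 °C, 20 min compound RT; Measured by: Fluo4-AM (2 µM) calcium-flux fluorescence, kinetic read.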
MrgX1 allo act = positive allosteric modulators of MrgX1, primary screen, HEK293 cells, Fluo-4 calcium flux | Mas-related G-protein coupled receptor member X1 (Homo sapiens), Q96LB2 | FDSS; active compounds read high | B-score at 10 µM | 310,000 compounds, 0.63% hits;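 active means plate-corrected calcium response at least 3 library SD above typical, normal starting fluorescence, not activating the receptor alone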;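 further: compound read alongside a low EC10 to EC30 dose of BAM8-22 agonist; peak minus trough fluorescence over baseline measured at the second addition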
MrgX1 allo conf = MrgX1 positive allosteric modulators, duplicate retest, confirmation, HEK293 cells, Fluo-4 calcium flux | shares compounds with MrgX1 allo act | 1,200 compounds, 13% hits | activation (ratio percentage), % at 10 µM | AID 602413, 2012 | Fluo-4 calcium fluorescence, FDSS;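 active means ratio at least 3 SD above the weak peptide control, stable starting fluorescence, no direct agonism earlier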;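 further: compound followed by low BAM8-22 agonist challenge near EC20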
HEK293 Ca flux = nonspecific calcium signal in parental HEK293, confirmation, counter-screen for MrgX1 antagonist project, parental HEK293 cells, Fluo-4 calcium flux. fluorescence ratio F(max-min)/F0 at 10 µM. Fluo-4 calcium fluorescence, FDSS. 4,000 compounds, 2% hits. shares compounds with MrgX1 antagonist;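 active means duplicate-averaged calcium fluorescence ratio at least three times the standard deviation of buffer wells, a nonspecific response in parental cells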
HEK293 Ca counter = calcium response in parental HEK293 cells, primary screen, counter-screen for MrgX1 allosteric activator project, cell-based, Fluo-4 calcium flux, duplicate; 4,000 compounds, 0.4% hits; fluorescence ratio F(max-min)/F0 at 10 µM; shares compounds with MrgX1 antagonist; Fluo-4 fluorescence ratio; active compounds read high;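 active means calcium fluorescence ratio, averaged over duplicates, at least 3 SD of the buffer-well ratio, meaning a nonspecific response in receptor-free cells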;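 further: untransfected parental HEK293 lacking MrgX1 used as counterscreen for MrgX1 allosteric activators; fluorescence change taken during the second addition on a kinetic imager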
HEK293 Ca cntr2 = calcium response in parental HEK293 cells, primary screen, counter-screen for MrgX1 agonist project, cell-based, Fluo-4 calcium flux, duplicate, agonist mode. shares compounds with MrgX1 antagonist. Fluo-4 calcium fluorescence (FDSS); active compounds read high. fluorescence ratio F(max-min)/F0 at 10 µM. 4,000 compounds, 8.7% hits. AID 624115, 2012;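 active means calcium fluorescence ratio at least three times the spread of buffer wells, meaning a non-specific response in parental cells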
Numbers without * were called inactive; i = inactive; . = no result given.

SMILES	RGS4 inh	MrgX1 antagonist	MrgX1 ag	RGS4 pot	MrgX1 allo act	MrgX1 allo conf	HEK293 Ca flux	HEK293 Ca counter	HEK293 Ca cntr2
CCOC(=O)c1c(-c2ccccc2)csc1NC(=O)/C(C#N)=C/c1ccc(O)c(OC)c1	i	i	i	i	117*	i	0.049*	i	84.5*
Cc1ccccc1N1C(=O)C2C3C=CC(C2C1=O)N(C)C3=O (centres undefined)	i	i	i	i	i	.	.	.	.
c1ccc(-c2noc(-c3cccc4ccccc34)n2)nc1	i	i	i	i	8.41*	i	0.534*	i	i
O=C1CC2(CCN(C(=O)c3c(F)cccc3F)CC2)Oc2ccccc21	i	i	i	i	i	.	.	.	.
COc1ccc(C(=O)NCc2nnc(SCC(=O)N3CCCc4ccccc43)o2)cc1OC	i	i	i	i	i	.	.	.	.
O=C(NCC1CCCCC1)c1ccc(Br)o1	i	i	i	i	i	.	.	.	.
Cn1c(CN2CCCC2)nc2cc(NC(=O)c3ccc(Cl)cc3)ccc21	i	i	i	i	9*	i	i	i	i
CCOC(=O)C1CCN(C(=O)c2cc3cc(F)ccc3[nH]2)CC1	i	i	i	i	i	.	.	.	.
CN(Cc1ccccc1)Cc1c[nH]c2ccccc12	i	i	i	i	i	.	.	.	.
COc1cccc(CNc2cnc3ccccc3c2)c1O	i	i	i	i	7.06*	i	i	i	i
CCOC(=O)c1c(NC(=O)CN2C(=O)NC3(CCC(C)CC3)C2=O)sc(C(=O)N(C)C)c1C (centres undefined)	i	i	i	i	i	.	.	.	.
COC(=O)c1cc(S(=O)(=O)NCCc2cccc(C)c2)cn1C	i	i	i	i	i	.	.	.	.
CCOc1ccccc1Nc1ncccc1C(=O)O	i	i	i	i	i	.	.	.	.
O=C(CN1CCCCCC1)NC(c1ccccc1)c1ccccc1	i	i	i	i	i	.	.	.	.
CC(=O)N1CCC(CCCC2CCN(C(C)=O)CC2)CC1	i	i	i	i	i	.	.	.	.
Cc1ccc(Nc2cc(-n3cccn3)ncn2)c(C)c1	i	i	i	i	13.7*	i	i	i	i
CC(Oc1ccc(Br)cc1)C(=O)N1CCC(C(N)=O)CC1 (centres undefined)	i	i	i	i	i	.	.	.	.
COCc1ccc(C(=O)N2CCCC(C(=O)c3cccc(C(F)(F)F)c3)C2)o1 (centres undefined)	i	i	i	i	32.2*	i	i	i	i

Screens: PubChem BioAssay, Johns Hopkins Ion Channel Center
